# Hits are enriched below; roughly 2.2% of the tested compounds scored in any of these assays.
# HTRA1 inh – HTRA1 serine protease inhibitors, primary screen, biochemical, fluorescence polarization, HTS; Q92743; recombinant HTRA1, FP-rhodamine activity-based probe; inhibition, % at 5.96 µM; actives 0.5% (n = 340,000); AID 504803, 2011; in the data active means inhibition above about 36%;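 further: 0% = enzyme with DMSO and 100% = wells lacking enzyme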
# Target sequence (Q92743 whole entry, looked up): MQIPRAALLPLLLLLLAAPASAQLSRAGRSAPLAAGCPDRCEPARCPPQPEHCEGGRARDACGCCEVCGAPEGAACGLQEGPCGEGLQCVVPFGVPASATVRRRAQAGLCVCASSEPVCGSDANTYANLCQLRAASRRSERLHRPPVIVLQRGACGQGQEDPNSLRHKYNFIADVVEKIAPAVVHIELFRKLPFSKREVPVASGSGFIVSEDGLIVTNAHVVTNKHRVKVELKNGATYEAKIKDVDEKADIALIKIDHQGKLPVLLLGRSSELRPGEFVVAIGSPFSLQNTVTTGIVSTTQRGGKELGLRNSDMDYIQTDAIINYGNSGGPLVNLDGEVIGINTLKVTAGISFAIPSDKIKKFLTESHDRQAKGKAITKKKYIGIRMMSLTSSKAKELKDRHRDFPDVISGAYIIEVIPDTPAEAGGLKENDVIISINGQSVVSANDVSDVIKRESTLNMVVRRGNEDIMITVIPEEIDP
# TCR-CD3 inh – inhibitors of human TCR-CD3 interaction, primary screen, biochemical, fluorescence, TAMRA-labeled TCR probe; T-cell receptor (TCR); inhibition, % at 9.4 µM; actives 0.37% (n = 360,000);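 further: recombinant mutant TCR 2C K166C tagged with TAMRA read by polarization; 0% = receptor in buffer alone and 100% = receptor with positive control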
# mABHD4 FP – ABHD4 inhibitors, primary screen, biochemical, fluorescence polarization, mouse; (Lyso)-N-acylphosphatidylethanolamine lipase (Mus musculus), Q8VD66; purified mABHD4, FP-Rh probe fluorescence polarization; inhibition, % at 8.92 µM; actives 0.54% (n = 370,000); AID 720543, 2013;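 active means inhibition exceeding the mean over every tested compound plus 3 SD, cut at about 30% in these data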;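 further: 0% = plate median of compound wells and 100% = S159A mutant with DMSO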
#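 Test system: mABHD4 protein; Read-out basis: % inhibition; Incubation: 45 min + 60 min at 25 °C; Repeats: single replicate; Technique: fluorescence polarization with parallel and perpendicular emission, 525/598 nm; Compound: 8.92 µM, single dose; Benchmarks: full inhibition S159A mutant plus DMSO, zero as sample-well median.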
# TDP2 absorb – human TDP2 enzyme inhibitors, primary screen, biochemical, epi absorbance, recombinant enzyme; inhibition, % at 12.8 µM; T5PNP hydrolysis, p-nitrophenol absorbance 415 nm; AID 720702, 2013; Tyrosyl-DNA phosphodiesterase 2 (Homo sapiens), O95551; actives 0.34% (n = 370,000);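 active means inhibition above the mean of all tested compounds plus 3 SD, set per campaign, cut at about 25% in these data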;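 further: 0% = DMSO with enzyme and 100% = buffer with substrate but no TDP2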
#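 Read-out basis: percent inhibition. System: recombinant human TDP2. Buffer or medium: Mg2+-containing Tris-HCl buffer, pH 7.5. Repeats: single replicate. Timing: reaction 2 h, 37 °C. Benchmarks: high control without enzyme, low control DMSO plus TDP2. Probe or stimulus: 5 mM T5PNP. Doses: 12.8 µM only. Measured by: epi absorbance of p-nitrophenol freed from T5PNP by hydrolysis.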
# SIAE inh – human SIAE inhibitors, primary screen, biochemical, fluorescence polarization, FP-Rh probe, 1536-well HTS; inhibition, % at 9.66 µM; SIAE FP-Rh probe binding; Sialate O-acetylesterase (Homo sapiens), Q9HAT2; actives 0.69% (n = 370,000);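 active means inhibition above a cutoff: mean of compounds within the control limits plus 3 SD of those, cut at about 17% in these data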;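 further: 0% = plate median of compound wells and 100% = probe without SIAE protein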
# LEDGF integ inh – blockers of LEDGF/p75-dependent integrase strand transfer – biochemical, TR-FRET, high throughput, primary screen. HIV-1 integrase (with human LEDGF/p75). TR-FRET IN-LEDGF/p75 DNA integration, Eu/Cy5. inhibition, % at 3.7 µM. actives 0.64% (n = 370,000). AID 743269, 2014;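 active means inhibition above the screen-wide mean plus 3 SD, cut at about 13% in these data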;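 further: signal is the Cy5 over europium emission ratio at 671 and 618 nm; 0% = plate median of compound wells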
# HTRA1 conf – HTRA1 protease inhibitors, retest, confirmation, biochemical, fluorescence polarization; shares compounds with HTRA1 inh; recombinant HTRA1, FP-rhodamine activity-based probe; inhibition, % at 5.96 µM; actives 66% (n = 1,600); AID 540248, 2011;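 active means mean inhibition over three repeats above a set limit taken from the earlier primary screen, cut at about 37% in these data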;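 further: 0% = HTRA1 with DMSO and 100% = wells lacking HTRA1; inhibitors block probe binding so polarization drops and inhibition rises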
# BSA TAMRA ctr – compounds interfering with TAMRA-BSA probe, counter-screen for TCR-CD3 interaction inhibitor project, biochemical, fluorescence, TAMRA-labeled BSA; AID 652035, 2013; shares compounds with TCR-CD3 inh; TAMRA-labeled BSA probe fluorescence counterscreen; inhibition, % at 9.4 µM; actives 10% (n = 1,200); in the data active means inhibition above about 23%;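 further: 0% = buffer low control and 100% = reference high control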
# TCR-CD3 conf – TCR-CD3 interaction inhibitors, retest, confirmation, biochemical, fluorescence, TAMRA-labeled TCR probe; inhibition, % at 9.4 µM; TAMRA-labeled TCR probe fluorescence binding assay; shares compounds with TCR-CD3 inh; AID 652036, 2013; actives 48% (n = 1,200)
# ABHD4 confirm – ABHD4 inhibitors, retest, confirmation, biochemical, fluorescence polarization, mouse | inhibition, % at 8.92 µM | purified mABHD4, FP-Rh probe fluorescence polarization | AID 720658, 2013 | actives 55% (n = 1,800) | shares compounds with mABHD4 FP;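 active means mean inhibition across replicates above the hit cutoff set in the primary screen, cut at about 30% in these data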;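 further: 0% = wild-type ABHD4 with DMSO and 100% = catalytically dead S159A mutant with DMSO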
# TDP2 inh conf – human TDP2 enzyme inhibitors, retest, confirmation, biochemical, epi absorbance, recombinant enzyme. shares compounds with TDP2 absorb. absorbance read-out. inhibition, % at 12.8 µM. actives 22% (n = 1,100). AID 743263, 2014; in the data active means inhibition above about 25%;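 further: 0% = vehicle with enzyme and 100% = no enzyme buffer only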
# IN multimer act – HIV-1 IN multimer formation enhancers, counter-screen for LEDGF/p75 integration inhibitor project, biochemical, TR-FRET | shares compounds with LEDGF integ inh | TR-FRET HIV-1 integrase multimerization | activation, % at 7.7 µM | actives 17% (n = 2,000) | AID 1053131, 2014; in the data active means activation above about 8.9%
# TRFRET interf – TR-FRET optical interference artefacts, confirmation, artefact control for LEDGF/p75-dependent integration inhibitor project, biochemical, HIV-1 IN multimerization. shares compounds with LEDGF integ inh. TR-FRET optical interference counterscreen. inhibition, % at 7.7 µM. 2,000 tested, under 10 active. AID 1053135, 2014;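 active means inhibition above the mean over all tested compounds plus 3 SD, which no compound reached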;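 further: 0% = integrase with antibodies and DMSO and 100% = antibodies without integrase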
# IN-LEDGF confirm – inhibitors of HIV-1 IN-LEDGF/p75 DNA integration, confirmation, biochemical, TR-FRET | shares compounds with LEDGF integ inh | TR-FRET LEDGF/p75-dependent HIV-1 integration | inhibition, % at 3.7 µM | actives 36% (n = 2,000); in the data active means inhibition above about 14%
# SIAE confirm – human SIAE inhibitors, retest, confirmation, biochemical, fluorescence polarization, FP-Rh probe, triplicate. shares compounds with SIAE inh. SIAE FP-Rh activity-based probe. inhibition, % at 9.66 µM. actives 13% (n = 2,300). AID 1117263, 2014;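 active means mean inhibition of the replicates above the hit cutoff set in the primary screen, cut at about 17% in these data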;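 further: 0% = SIAE with DMSO and probe and 100% = probe without SIAE; inhibitors lower polarization as more probe stays unbound to SIAE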
# * hit, by the source's call; / = no result shown. Unless noted, no stated cut-off is given here; in the data, active means inhibition above about 19%; inactive means the rest.
SMILES,HTRA1 inh,TCR-CD3 inh,mABHD4 FP,TDP2 absorb,SIAE inh,LEDGF integ inh,HTRA1 conf,ABHD4 confirm,SIAE confirm,others
COCC(C)n1c(C)cc(C(=O)COC(=O)c2cccn2C)c1C (configuration not stated),-4,2,-9,9,-3,-4,/,/,/,
Cc1ccc(S(=O)(=O)N2c3ccccc3C[C@H]2CCC(=O)c2ccccc2)cc1,/,/,-5,0,-6,-1,/,/,/,
CN(C)c1ccc(N/C=C/C(=O)c2ccco2)cc1,47*,12,44*,16,11,38*,12,6,/,IN multimer act=11*;TRFRET interf=-41;IN-LEDGF confirm=7
CNc1ccc(Br)cc(C(=O)/C=C/c2ccc(OC)cc2OC)c1=O,50*,19*,36*,7,21*,13*,17,30*,7,BSA TAMRA ctr=-5;TCR-CD3 conf=8;IN multimer act=4;TRFRET interf=-13;IN-LEDGF confirm=12
COC(=O)[C@H](C)NC(=O)[C@@H]1CC=C[C@@H]2CCN(CCc3ccccc3)C(=O)[C@@H]21,/,/,2,10,-1,0,/,/,/,
O=C1C(Nc2ccc(O)cc2)=C/C(=N/S(=O)(=O)c2cccs2)c2ccccc21,64*,-6,73*,78*,21*,55*,74*,81*,5,TDP2 inh conf=78*;IN multimer act=7;TRFRET interf=-26;IN-LEDGF confirm=70*
O=Nc1ccc(NO)c2ccccc12,8,-5,7,-10,-12,-7,/,/,/,
COc1cc(CNc2ccc(O)cc2)cc(Br)c1OCc1ccccc1,57*,22*,52*,36*,26*,10,16,12,5,TDP2 inh conf=-5
Cc1ccc2c(c1)c1c3n2CC(=C2C(=O)OC(C)(C)OC2=O)NC3CCC1 (configuration not stated),51*,17,37*,7,8,6,61*,30*,/,
O=C(Nc1cccc2[nH]ncc12)NS(=O)(=O)c1ccccc1,44*,58*,98*,-3,48*,4,7,8,9,BSA TAMRA ctr=35*;TCR-CD3 conf=27*
CC(C)(C)C(=O)Cn1ncc(Cl)c(Cl)c1=O,1,7,-1,10,2,3,/,/,/,
CC(=O)CC[C@H]1CC[C@]2(CCCN(S(C)(=O)=O)C2)O1,/,/,-6,5,0,-1,/,/,/,
O=C(NC1CCCCN(Cc2cccc(Cl)c2)C1=O)C1CCCCC1 (configuration not stated),/,/,0,-2,-8,0,/,/,/,
COc1ccc(C(=O)C2(C(=O)NC3CCCC3)CC(c3ccccc3C(F)(F)F)=NO2)cc1 (configuration not stated),/,/,5,11,5,0,/,/,/,
Cc1ccc(NC(=S)Nc2cccc3ccccc23)cc1,4,-9,7,-5,6,-5,/,/,/,
Cc1cc(C(=O)c2ccccc2)cc(C)c1O,35,0,-3,1,-2,-3,/,/,/,
COc1ccc(NC(=O)N(C)C[C@H]2Oc3ccc(NC(=O)Nc4c(C)noc4C)cc3C(=O)N([C@H](C)CO)C[C@@H]2C)cc1,3,-2,4,1,3,0,/,/,/,
O=C(C1CCCN1S(=O)(=O)c1ccc([N+](=O)[O-])cc1)N1CCc2ccccc2C1 (configuration not stated),/,/,3,-5,3,2,/,/,/,
O=C1/C(=C\c2ccc(O)c(O)c2)C(c2ccccc2)=NN1c1ccccc1,58*,4,28,26*,28*,19*,97*,/,11,TDP2 inh conf=6;IN multimer act=24*;TRFRET interf=-118;IN-LEDGF confirm=29*
O=S(=O)(O)c1cc(O)c(N=Nc2ccc(O)cc2O)c2ccccc12,78*,150*,-36,16,11,32*,54*,/,/,BSA TAMRA ctr=171*;TCR-CD3 conf=130*;IN multimer act=95*;TRFRET interf=-339;IN-LEDGF confirm=40*
Cc1ccc2c(c1)c(=O)c1c3n2CCN(C(=O)CCl)C3CC1 (configuration not stated),48*,2,21,21,6,14*,19,/,/,IN multimer act=15*;TRFRET interf=-54;IN-LEDGF confirm=49*
N#C/C(=C/c1ccc(N2CCCCC2)o1)C(=O)Nc1ccc2ccccc2c1,37*,1,14,8,21*,4,40*,/,3,

# Screens (PubChem)
